Measured values taken from ChEMBL document CHEMBL1155462, “Structure-activity relationship for thiohydantoin androgen receptor antagonists for castration-resistant prostate cancer (CRPC)” (J Med Chem, 2010).
The source made the active and inactive calls. The rule behind the calls is not given here.

Assays:
[1] = test system: LNCaP; assay: Inhibition of prostate specific antigen expression in human LNCAP cells in presence of fetal bovine serum; format: functional, cell-based
[2] = test system: LNCaP; assay: Inhibition of prostate specific antigen secretion in human LNCAP cells expressing androgen receptor at 1.25 to 10 uM in presence of charcoal stripped serum; format: functional, cell-based
How it was run: (§1)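 LNCaP/AR cells were made by viral infection with an AR cDNA to express 3–5 fold higher AR levels, mimicking CRPC. They were assayed in charcoal-stripped serum to mimic androgen depletion. Read-out was PSA level, with DMSO as the vehicle.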

[3] = test system: LNCaP; assay: Inhibition of prostate specific antigen secretion in human LNCAP cells expressing androgen receptor in presence of charcoal stripped serum; format: functional, cell-based; how it was run: as §1
[4] = test system: Serum; assay: Drug level in SCID mouse serum at 10 mg/kg, iv; format: ADME, organism-based; design: dose 10 mg/kg, route intravenous; conditions: in vivo, read-out: Drug uptake
[5] = test system: LNCaP; assay: Inhibition of prostate specific antigen expression in human LNCAP cells at 100 to 1000 nM in presence of fetal bovine serum; format: functional, cell-based
[6] = test system: LNCaP; assay: Cytostatic activity against human castration-resistant LNCAP cells expressing androgen receptor xenografted in SCID mouse assessed as change in tumor size at 10 mg/kg qd measured up to 18 days; format: functional, organism-based; design: dose 10 mg/kg
[7] = test system: LNCaP; assay: Cytostatic activity against human castration-resistant LNCAP cells expressing androgen receptor xenografted in SCID mouse assessed as change in tumor size at 50 mg/kg qd measured up to 18 days; format: functional, organism-based; design: dose 50 mg/kg
[8] = test system: LNCaP; assay: Antitumor activity against human castration-resistant LNCAP cells expressing androgen receptor xenografted in SCID mouse assessed as change in tumor size at 10 mg/kg qd for 31 days; format: functional, organism-based; design: dose 10 mg/kg
How it was run: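 AR-overexpressing LNCaP cells were injected subcutaneously into the flanks of castrated SCID mice. Once tumors reached about 100–200 cubic mm, mice were randomized into groups of six. Vehicle or compound was given orally every day, and tumor volume change was followed.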

[9] = test system: LNCaP; assay: Inhibition of prostate specific antigen secretion in human LNCAP cells expressing androgen receptor at 100 to 1000 nM in presence of charcoal stripped serum; format: functional, cell-based; how it was run: as §1
[10] = test system: LNCaP; assay: Inhibition of prostate specific antigen expression in human LNCAP cells at 0.625 to 20 uM in presence of fetal bovine serum; format: functional, cell-based
[11] = test system: LNCaP; assay: Inhibition of prostate specific antigen expression in human LNCAP cells at 0.625 to 5 uM in presence of fetal bovine serum; format: functional, cell-based
[12] = test system: LNCaP; assay: Inhibition of prostate specific antigen expression in human LNCAP cells at 1.25 to 10 uM in presence of fetal bovine serum; format: functional, cell-based
[13] = biological target: T1, Androgen receptor (Rattus norvegicus) (UniProt P15207); assay: Antagonist activity at androgen receptor in rat prostate gland at 1.25 to 10 uM by luciferase reporter gene assay; format: functional, tissue-based
T1 sequence (whole entry): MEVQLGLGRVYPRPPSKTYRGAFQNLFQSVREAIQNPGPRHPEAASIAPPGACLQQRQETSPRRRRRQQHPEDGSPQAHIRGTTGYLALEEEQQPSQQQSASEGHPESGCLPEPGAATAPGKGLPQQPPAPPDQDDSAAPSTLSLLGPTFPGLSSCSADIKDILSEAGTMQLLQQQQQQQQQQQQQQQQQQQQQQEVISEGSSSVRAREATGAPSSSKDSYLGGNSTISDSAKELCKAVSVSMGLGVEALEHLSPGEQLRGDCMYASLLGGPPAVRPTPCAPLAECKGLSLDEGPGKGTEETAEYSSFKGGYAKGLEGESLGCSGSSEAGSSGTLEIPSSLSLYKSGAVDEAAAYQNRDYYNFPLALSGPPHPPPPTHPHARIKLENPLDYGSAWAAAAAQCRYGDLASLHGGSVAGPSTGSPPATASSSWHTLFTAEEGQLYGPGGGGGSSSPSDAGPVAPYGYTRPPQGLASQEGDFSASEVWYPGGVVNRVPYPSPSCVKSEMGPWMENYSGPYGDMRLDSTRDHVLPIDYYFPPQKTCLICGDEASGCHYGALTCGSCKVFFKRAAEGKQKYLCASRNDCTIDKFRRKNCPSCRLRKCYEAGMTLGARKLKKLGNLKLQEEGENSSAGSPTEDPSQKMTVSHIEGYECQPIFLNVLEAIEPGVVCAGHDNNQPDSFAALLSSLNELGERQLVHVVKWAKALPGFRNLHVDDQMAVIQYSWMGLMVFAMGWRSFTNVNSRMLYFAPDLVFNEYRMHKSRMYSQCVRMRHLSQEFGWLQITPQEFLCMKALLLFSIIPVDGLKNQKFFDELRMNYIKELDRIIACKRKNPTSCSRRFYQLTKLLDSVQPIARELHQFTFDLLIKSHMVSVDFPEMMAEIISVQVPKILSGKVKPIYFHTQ

[14] = test system: LAPC4; assay: Antitumor activity against human castration and bicalutamide-resistant LAPC4 cells xenografted in SCID mouse assessed as change in tumor volume at 10 mg/kg measured up to 20 days; format: functional, organism-based; design: dose 10 mg/kg
[15] = test system: LAPC4; assay: Antitumor activity against human castration and bicalutamide-resistant LAPC4 cells xenografted in SCID mouse assessed as change in tumor volume measured up to 50 days; format: functional
[16] = biological target: T1, Androgen receptor (Rattus norvegicus); assay: Antagonist activity at androgen receptor in rat prostate gland at 0.625 to 20 uM by luciferase reporter gene assay; format: functional, tissue-based

| SMILES | IC50 [1] | inhibition [2] | concentration [4] | Activity [5] | Activity [10] | Activity [11] | Activity [12] | Activity [13] | Activity [14] | further results |
| --- | --- | --- | --- | --- | --- | --- | --- | --- | --- | --- |
| CNC(=O)CCCc1ccc(N2C(=S)N(c3ccc(C#N)c(C(F)(F)F)c3)C(=O)C23CCC3)cc1 | 92 nM | Active | 390 µM | Active | – | – | – | – | – | IC50 [3]: 92 nM |
| CNC(=O)c1ccc(N2C(=S)N(c3ccc(C#N)c(C(F)(F)F)c3)C(=O)C23CCC3)cc1F | – | – | 9900 µM | Active | – | – | – | – | – | inhibition [3]: Dose-dependent effect; Activity [6]: Active; Activity [7]: Active; Activity [8]: Active; Activity [9]: Active |
| Cc1ccc(N2C(=S)N(c3ccc(C#N)c(C(F)(F)F)c3)C(=O)C23CCC3)cc1 | 124 nM | Active | – | – | Active | Active | Active | Active | Active | Activity [15]: Dose-dependent effect |
| CC(O)(CS(=O)(=O)c1ccc(F)cc1)C(=O)Nc1ccc(C#N)c(C(F)(F)F)c1 (stereo not drawn) [BICALUTAMIDE] | – | inactive | 10000 µM | – | – | – | – | – | – | – |
| Cc1ccc(N2C(=S)N(c3ccc(C#N)c(C(F)(F)F)c3)C(=O)C2(C)C)cc1 | – | – | – | – | Active | Active | Active | Active | Active | Activity [16]: inactive |
